eIF4E 4G PPI: eIF4E–eIF4G protein interaction inhibitors, primary screen, biochemical, uHTS, TR-FRET, eIF4GI fragment | inhibition, % at 21.7 µM | TR-FRET eIF4E-eIF4GI(517-606) binding, 2 h | AID 782, 2007 | Eukaryotic translation initiation factor 4E (Mus musculus) + Eukaryotic translation … | actives 0.37% (n = 220,000);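 active = inhibition above about 30%, limit read from the data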;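 also: 0% = full FRET control wells and 100% = background wells lacking eIF4GI fragment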
Runt-SMMHC FRET: inhibitors of RUNX1 Runt–CBFb-SMMHC binding, primary screen, biochemical, FRET, Cerulean-Runt, Venus-CBFb-SMMHC, uHTS. Cerulean-Runt/Venus-CBFb-SMMHC FRET ratio 530/480, 1 h. inhibition, % at 20 µM. actives 0.74% (n = 220,000). AID 1434, 2008;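 active = mean inhibition across duplicate retests at 20 µM reaching about 50%, limit read from the data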;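 also: 0% = DMSO wells and 100% = wells with excess untagged CBFb-SMMHC; inhibitors lower the FRET ratio by blocking Runt binding to CBFb-SMMHC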
Target sequence (Q01196 whole entry, looked up): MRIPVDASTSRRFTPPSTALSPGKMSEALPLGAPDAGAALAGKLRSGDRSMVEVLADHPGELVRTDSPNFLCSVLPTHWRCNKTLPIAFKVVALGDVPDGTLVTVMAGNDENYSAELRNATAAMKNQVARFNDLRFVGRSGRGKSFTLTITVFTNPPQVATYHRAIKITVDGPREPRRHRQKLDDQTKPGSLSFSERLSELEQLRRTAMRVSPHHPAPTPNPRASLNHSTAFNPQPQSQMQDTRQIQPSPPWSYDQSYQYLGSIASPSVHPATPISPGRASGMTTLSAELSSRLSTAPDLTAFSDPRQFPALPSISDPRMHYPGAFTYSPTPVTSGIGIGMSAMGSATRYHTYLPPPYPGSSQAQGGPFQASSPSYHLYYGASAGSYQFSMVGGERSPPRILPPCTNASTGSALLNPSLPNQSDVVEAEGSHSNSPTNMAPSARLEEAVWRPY
Target sequence (Q13951 whole entry, looked up): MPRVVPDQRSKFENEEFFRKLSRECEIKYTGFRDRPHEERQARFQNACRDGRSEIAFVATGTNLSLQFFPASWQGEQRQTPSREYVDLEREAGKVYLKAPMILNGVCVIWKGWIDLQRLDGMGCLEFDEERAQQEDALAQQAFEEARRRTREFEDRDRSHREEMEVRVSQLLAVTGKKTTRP
RanGTP-Imp inh: inhibitors of RanGTP-importin-beta interaction, primary screen, biochemical, FRET, CFP-Ran, YFP-importin-beta, homogeneous | cell-free CFP-Ran/YFP-importin-beta FRET ratio | actives 1.1% (n = 300,000) | AID 2216, 2009 | inhibition, % (test concentration not listed) | Ran GTPase (GTP-bound) - importin-beta complex;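 active = more than half of the replicate wells show a fall in the fluorescence ratio signal beyond about 16%, limit read from the data, passing the limit was not always enough; inconclusive = exactly half of the replicate wells pass the set limit; inactive = fewer than half of replicates pass the limit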;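 also: 0% = DMSO wells and 100% = Ran loaded with GDP instead of GTP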
Runt-CBFb FRET: inhibitors of RUNX1 Runt–CBFb binding, primary screen, biochemical, FRET, Cerulean-Runt, Venus-CBFb, uHTS; Cerulean-Runt/Venus-CBFb FRET ratio 530/480, 1 h; inhibition, % at 20 µM; actives 0.46% (n = 220,000);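 active = inhibition over about 50% at 20 µM in the single-dose screen, limit read from the data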;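 also: 0% = DMSO wells and 100% = excess unlabeled CBFb competitor control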
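Assay system: Cerulean-Runt domain fusion protein, energy donor; Signal: fluorescence energy transfer, 422 nm excitation, 530/480 nm emission; Timing: 1 h compound exposure, room temperature; Control set: unlabeled CBFb; Medium: Tris buffer pH 7.5 with salts and BSA; Compound: single test concentration of 20 µM, 1% DMSO final; Probe or stimulus: Venus-CBFb 100 nM.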
PERK inhibitor: block of dimerizer-induced PERK translation repression, primary screen, PERK inhibitor project, CHO PERK-DD cells, SEAP luminescence, HTS; Eukaryotic translation initiation factor 2-alpha kinase 3 (Homo sapiens), Q9NZJ5; actives 0.17% (n = 220,000); CHO PERK-DD fusion, SEAP luminescence translation reporter; inhibition, % at 5.6 µM;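 active = inhibition above the mean inhibition of all tested compounds plus 3 SD, set separately per screening campaign, cut at about 2.9% in these data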;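 also: PERK kinase domain activated by AP20187 dimerizer at 100 nM; 0% = DMSO with dimerizer and 100% = rapamycin at 8.4 µM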
Hck-Nef inh: inhibitors of Nef-activated human Hck kinase, primary screen, biochemical, Z-Lyte FRET, 384-well, Hck-YEEI; Tyrosine-protein kinase HCK (Homo sapiens), P08631; Recombinant Hck-YEEI plus Nef, Z-Lyte FRET kinase assay; actives 0.68% (n = 220,000); inhibition, % at 20 µM;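 active = Hck-Nef kinase inhibition above about 50%, limit read from the data; inactive = inhibition below that limit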;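 also: 0% = DMSO with Hck plus Nef and 100% = Hck alone without Nef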
Hck-Nef confirm: retest of Hck:Nef kinase inhibitor hits, confirmation, biochemical, Z-Lyte FRET, 384-well, p-Tyr peptide counterscreen; shares compounds with Hck-Nef inh; actives 28% (n = 1,300); calls only at 10 µM; Recombinant Hck-YEEI:Nef, Z-Lyte FRET kinase assay; AID 463188, 2010;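 active = average inhibition of at least 50%, with Z-scores no higher than 3 in both the phospho-tyrosine peptide and fluorescence counterscreens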
* hit, by the source's call; i = inactive; ? = inconclusive; . = no result given; + = active, no number; [ ] = dose if it differs, or a comment. In the library only some 2.2% were active in any assay of this set; here they are far more common.

SMILES | eIF4E 4G PPI | Runt-SMMHC FRET | RanGTP-Imp inh | Runt-CBFb FRET | PERK inhibitor | Hck-Nef inh | Hck-Nef confirm
CC(C)C(=O)Nc1ccnc(-c2cccnc2)n1 | 3.7 | 2.7 | -2.8 | 3.3 | 0.8 | 0.3 | .
O=C(/C=C/c1cccs1)Nc1cccc(NC(=O)/C=C/c2cccs2)n1 | -3.7 | 1.1 | 3.7 | 0.4 | 0.0 | 1.6 | .
O=C(Nc1nc2ccccc2s1)Nc1ccc(F)cc1F | . | . | 0.6 | . | . | . | .
Fc1ccc(N2N=C(c3cccs3)CC2c2ccccc2)cc1 (stereo not drawn) | -0.1 | 90.6* | 2.0 | 58.8* | 1.2 | 56.4* | i
CCOC(=O)c1nc(Nc2ccc(Nc3ccccc3)cc2)c2ccccc2n1 | 6.0 | -3.3 | 0.4 | . | -0.7 | 94.4* | i
Nc1ccc(C(=O)N/N=C\c2cc(N=Nc3cccc4ccccc34)ccc2O)cc1 | -35.8 | -7.7 | -3.7 | -4.0 | 0.0 | 3.4 | .
C/C(=N/NC(=O)Cc1cccn1C)c1ccccc1 | 11.7 | 1.6 | -10.6 | . | 0.8 | 1.5 | .
CC(C)C[C@H](NC(=O)C1CC(=O)N(c2ccc(F)cc2)C1)C(=O)N1CCCCC1 (stereo partly drawn) | . | . | -0.6 | . | . | . | .
CN(C(=O)C1CCCO1)c1nnc(-c2cnccn2)s1 (stereo not drawn) | 5.8 | -1.7 | -1.9 | 2.0 | -0.2 | 0.3 | .
O=C(N/N=C/c1ccc(O)cc1)Nc1cccc2nsnc12 | 1.4 | 2.8 | 4.6 | -10.8 | 0.3 | 52.6* | i
Cc1nc(N)c(CC(Br)CBr)c(Cl)n1 (stereo not drawn) | -1.4 | 1.4 | 4.3 | -0.5 | 0.9 | 16.8 | .
Cc1cccn2c(=O)c3cc(C(=O)N(C)C)n(C)c3nc12 | . | -24.5 | -5.3 | -10.9 | 0.4 | 23.0 | .
COc1ccc(-c2nc(=S)[nH][nH]2)cc1 | 3.6 | 6.5 | 2.4 | 32.9 | 0.8 | 3.3 | .
Cc1ccc(Oc2c(C(N)=O)cc([N+](=O)[O-])cc2[N+](=O)[O-])cc1 | 40.4*[fluorescence artefact?] | 7.0 | 1.2 | 11.1 | 1.0 | 5.9 | .
COc1ccc(S(=O)(=O)C(C#N)c2nc3ccccc3nc2N2CCC(C)CC2)cc1 (stereo not drawn) | . | -6.5 | 27.0* | -1.1 | . | . | .
COc1cc(OC)c(-c2c3cc(O)c(=O)cc-3oc3cc(O)c(O)cc23)cc1OC | 3.8 | -335.6 | . | -92.1 | -0.2 | 2.0 | .
Cn1nc(Oc2ncc(C(F)(F)F)cc2Cl)cc1C(F)(F)F | -1.6 | -1.9 | ? | 0.9 | -0.2 | 54.3* | i
CCCCNC(=O)NC12CC3CC(CC(C3)C1)C2 | -2.3 | -0.5 | -2.7 | -0.2 | -0.7 | -35.2 | .
CCN(CC(=O)Nc1ccc(OC)cc1)C(=O)c1cc(-c2cccs2)nn1-c1ccccc1 | . | . | -0.2 | . | . | . | .
Clc1ccsc1-c1csc(-c2cccnc2)n1 | -1.5 | -3.7 | 37.5* | -3.3 | 0.3 | 1.0 | .
Cc1cc(Cl)c2ccccc2n1 | 9.4 | -6.4 | 1.3 | -1.4 | 0.8 | 1.5 | .
CCCCN(C)CCOc1ccccc1OCC | 2.0 | 1.9 | -1.2 | 1.3 | 0.1 | 59.6* | i
COc1ccc(-c2cc(-c3ccco3)[nH]c(=O)c2C#N)cc1OC | -0.4 | 29.4 | 8.1 | 14.6 | 0.2 | 53.4* | i
O=C(Nc1ccccn1)c1cccc(S(=O)(=O)N2CCc3ccccc3C2)c1 | . | . | -1.1 | . | . | . | .
